Compounds with a hit are over-represented: about 4.2% of the library has one in this group of screens.
OX1R antag-1 = blocks the human orexin 1 receptor. O43613. OX1R-expressing cells, FRET antagonist read-out. inhibition, % at 6.6 µM. 330,000 compounds, 1.8% hits. AID 485270; in the data active = inhibition mostly above about 38%, no sharp cut-off; inactive = mostly below about 40%
TAAR1 antag = antagonists of human TAAR1 | CHO RD-HGA16 TAAR1, Fluo-8 calcium fluorescence, antagonist | inhibition, % at 3 µM | 360,000 compounds, 1.5% hits | AID 624466;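 active = inhibition above a per-plate cutoff, the mean inhibition of test compounds on that plate plus 3 SD, cut at about 49% in these data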
Target sequence (Q96RJ0 whole entry, looked up): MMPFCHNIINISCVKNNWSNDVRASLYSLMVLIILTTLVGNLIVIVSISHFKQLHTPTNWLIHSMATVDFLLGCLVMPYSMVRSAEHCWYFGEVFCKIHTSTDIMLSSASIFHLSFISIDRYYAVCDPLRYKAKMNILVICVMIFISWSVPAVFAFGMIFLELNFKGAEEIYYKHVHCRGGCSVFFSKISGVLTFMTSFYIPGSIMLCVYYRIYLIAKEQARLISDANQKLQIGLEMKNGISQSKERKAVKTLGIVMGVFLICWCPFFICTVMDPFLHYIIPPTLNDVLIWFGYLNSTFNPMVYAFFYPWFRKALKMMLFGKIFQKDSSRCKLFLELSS
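Test system – hTAAR1-expressing CHO RD-HGA16 cells, Gα16-coupled · Reagent – β-PEA at EC80 concentration, post-compound challenge · Compound dosing – 3 µM, single point · Timing – 140 s kinetic read after compound, 140 s after agonist · Detection – Fluo-8 intracellular calcium dye fluorescence, real-time kinetic reads · Control set – DMSO and EC80 PEA controls · Repeats – n of 1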
CHO parental Ca = counter-screen: ATP calcium response change in parental CHO cells. parental CHO-K1, ATP-induced calcium, Fluo-8 fluorescence. inhibition, % at 5.6 µM. 330,000 compounds, 0.63% hits. AID 463079;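 active = inhibition above that plate's mean sample inhibition plus 3 SD, cut at about 26% in these data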
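Test system: parental CHO cells; detection: calcium-sensitive Fluo-8 fluorescence; evaluation: percent inhibition of calcium signal; also added: ATP as calcium-mobilizing challenge; repeats: one well per compound; control set: ATP-challenged DMSO wells low, unchallenged DMSO wells high; compound: single nominal dose of 5.6 µM per compound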
TAAR1 ag = human TAAR1 agonism | Q96RJ0 | CHO RD-HGA16 TAAR1, Fluo-8 calcium fluorescence; vehicle wells 0%, saturating PEA agonist 100% | activation, % at 3 µM | 360,000 compounds, 0.99% hits | AID 624467;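 active = activation above the mean activation of all test compounds in the run plus 3 SD, cut at about 38% in these data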
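System: CHO RD-HGA16 cells carrying human TAAR1 plus Gα16; Incubation: 17-24 h seeding, 75 min 37 °C dye, 30 min RT; Measured by: Fluo-8 fluorescence, 5 s baseline then 140 s kinetic read; Control set: DMSO and PEA EC100; Replication: single well for each compound.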
GalR3 antag = human GalR3 antagonism; O60755; HEK293 GalR3-CNG cAMP membrane potential fluorescence; galR3 body fused to GalR1 C-terminus; inhibition, % at 3 µM; 360,000 compounds, 0.44% hits; AID 651719;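 active = inhibition above the screen-wide average plus 3 SD, cut at about 13% in these data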;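 note: forskolin and galanin both at EC90 stimulate the cells; cAMP rise reported by CNG channel membrane potential dye signal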
Target sequence (O60755 1-299 limits assumed): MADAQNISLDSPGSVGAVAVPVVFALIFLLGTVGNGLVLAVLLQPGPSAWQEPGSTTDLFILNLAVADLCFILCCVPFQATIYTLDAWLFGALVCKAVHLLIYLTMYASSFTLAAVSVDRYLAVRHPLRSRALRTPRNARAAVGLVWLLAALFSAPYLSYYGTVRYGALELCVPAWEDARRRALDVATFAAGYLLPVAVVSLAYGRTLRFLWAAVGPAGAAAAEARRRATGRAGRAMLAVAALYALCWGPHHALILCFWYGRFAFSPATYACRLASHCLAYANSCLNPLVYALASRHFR
OX1R antag-2 = antagonists of human orexin 1 receptor; O43613; CHO/OX1R cells, Fluo-8 calcium fluorescence, orexin A; inhibition, % at 5 µM; 330,000 compounds, 0.43% hits;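 active = inhibition above its plate's threshold, mean inhibition of all tested compounds on the plate plus 3 SD, cut at about 37% in these data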
Each line names hits and unclear results; the compound was inactive in the other large screens.

O=C1c2c(O)ccc(O)c2C(=O)c2c(NCCNCCO)ccc(NCCNCCO)c21	OX1R antag-1 65
CCCCN1C(=O)/C(=C/C=C2\Oc3ccccc3N2CC)SC1=S	TAAR1 antag 90, TAAR1 ag 180 (no result: OX1R antag-1, CHO parental Ca, OX1R antag-2)
COC(=O)c1cccc(NC(=O)Nc2ccc(Cl)cc2)c1	CHO parental Ca 45.9
Cc1cc(C(=O)N/N=C/c2c3ccccc3cc3ccccc23)n[nH]1	none
CCCc1nc2nc(C)c(NS(=O)(=O)c3ccc([N+](=O)[O-])cc3)c(=O)n2[nH]1	OX1R antag-1 49.7
CC(=O)[C@]1(O)Cc2c(O)c3c(c(O)c2[C@@H](O[C@H]2C[C@H](N)[C@H](O)[C@H](C)O2)C1)C(=O)c1ccccc1C3=O	CHO parental Ca 37, OX1R antag-2 42 (no result: TAAR1 antag, TAAR1 ag, GalR3 antag)
O=C(O)Cn1cnc2c(OCc3ccccc3)ncnc21	none
COc1ccccc1N1CCN(S(=O)(=O)CCNC(=O)C23CC4CC(CC(C4)C2)C3)CC1	TAAR1 antag 58
CCOc1ccc(C2=Nn3cnnc3SC2)cc1	none
CCn1c(=O)c(C(=O)NNC(=O)c2ccccc2)c(O)c2ccccc21	TAAR1 ag 38.0
NC(=O)CCN1CCC(c2nc3ccccc3s2)CC1	none
O=C(NNC(=O)c1nn(-c2ccc(F)cc2)ccc1=O)Nc1cccc(Cl)c1	none
c1ccc(C[n+]2csc3ccccc32)cc1	CHO parental Ca 29.1
CCCCC(C(=O)NC(C)c1ccccc1)C(=O)NC(C)c1ccccc1 (configuration not stated)	OX1R antag-1 57.1
COc1cccc(CN2CCC2(C)C(=O)Nc2ccc(C)cc2)c1F (configuration not stated)	none (no result: OX1R antag-1, CHO parental Ca, OX1R antag-2)
OC(COc1ccc(Cl)cc1)CN1CCC(Cc2ccccc2)CC1 (configuration not stated)	TAAR1 ag 41
c1cncc(-c2csc(-c3cccnc3)n2)c1	none
CC(=O)c1ccc(OCC(=O)Nc2cccc(S(=O)(=O)N3CCCC3)c2)cc1	none
CCOC(=O)Cn1cnc2c(cnn2-c2ccc(Cl)cc2)c1=O	none
NC(=S)NN=C1c2ccccc2-c2ccccc21	none
Cc1ccc2c(COC(=O)CNC(=O)c3ccccc3)cc(=O)oc2c1	none
Oc1c(Br)cc(/C=N/NC(=S)NCc2ccco2)cc1Br	OX1R antag-1 37
OC(COc1ccccc1Cl)CN1CCN(CC(O)COc2ccccc2Cl)CC1 (configuration not stated)	TAAR1 antag 50
CS(=O)(=O)Nc1ccccc1C(=O)Nc1cc(Cl)cc(Cl)c1	OX1R antag-1 46.3
CCOc1ccc(NC(=O)CSc2nnnn2CC(=O)O)cc1	none
Nc1ccc2c(c1)Cc1cc(N)c(Cl)cc1-2	none (no result: OX1R antag-1, CHO parental Ca, OX1R antag-2)
CCOC(=O)CCc1nc2ccccc2[nH]1	none
N#CC1=C(N)Oc2cc(N)ccc2C1c1cccnc1 (configuration not stated)	none
Cn1c(=O)n(Cc2ccccc2)c(=O)c2c1nc1n2CCS1	none
COc1ccc2c(c1OC)C(=O)N1c3ccccc3C(=O)N(c3ccccc3F)C21 (configuration not stated)	TAAR1 antag 66
O=C(/C=C/c1ccc(Cl)cc1Cl)NCCSCc1ccccc1	none
Cn1nnc2cc(NC(=O)Nc3ccccc3F)ccc21	none (no result: OX1R antag-1, CHO parental Ca, OX1R antag-2)
O=C(Nc1ncc([N+](=O)[O-])s1)c1ccc2c(c1)OCO2	CHO parental Ca 29
Cc1ccc(CNC(C)c2ccccc2)cc1 (configuration not stated)	none
CCOc1ccc(CNC(=O)c2ccc3nc(N4CCOCC4)sc3c2)cc1	none
COc1ccccc1OCCSc1nc2ccccc2n1CCC(=O)O	OX1R antag-1 66.6
CC[C@H](C)[C@H](NC(=O)c1ccccc1)C(=O)NC(CC(=O)O)c1ccc(F)cc1 (some centres not stated)	none
COc1ccc(-c2cc3c(c4c2ccn4C)C2CCC3C2)cc1 (configuration not stated)	none (no result: OX1R antag-1, CHO parental Ca, OX1R antag-2)
O=C(CSc1nnc(-c2c[nH]c3ccccc23)o1)N(Cc1ccccc1)c1ccc(F)cc1	OX1R antag-1 51.6 (no result: TAAR1 antag, TAAR1 ag, GalR3 antag)
CCOC(=O)N1CCN(CC(=O)Nc2ccc(F)cc2F)CC1	CHO parental Ca 28
O=C(N/N=C\c1ccc(COc2ccc([N+](=O)[O-])cc2)o1)c1ccc(Cl)cc1	none
COCc1cc(C)nc(SCC(=O)Nc2cccc3cccnc23)c1C#N	OX1R antag-1 52
Oc1ccc2ccccc2c1C=NCc1ccccc1	OX1R antag-1 52
Cc1ccc2nsnc2c1S(=O)(=O)NCc1ccc2c(c1)OCO2	OX1R antag-1 44
O=[N+]([O-])c1ccc(Sc2nccn2Cc2ccccc2)c([N+](=O)[O-])c1	OX1R antag-1 38
O=CNc1cc2c(cc1Br)-c1ccccc1C2O (configuration not stated)	none (no result: OX1R antag-1, CHO parental Ca, OX1R antag-2)
CS(=O)(=O)N(CCc1ccccc1)CC(=O)Nc1ccccc1	none
Cc1c(NC(=O)c2ccc(=O)oc2)c(=O)n(-c2ccccc2)n1C	OX1R antag-1 76
COCCCN(Cc1cccs1)S(=O)(=O)c1c[nH]c(C(=O)OC)c1	none
COc1cc(/C=C/C(=O)OCC(=O)c2ccc(OC(F)F)cc2)ccc1O	TAAR1 antag 61
O=C(NCCN1CCOCC1)c1ccc(NS(=O)(=O)c2cccc([N+](=O)[O-])c2)cc1	OX1R antag-1 51.7
COc1cccc(CNC(=O)CSc2nc3ccc(C)cc3[nH]2)c1	OX1R antag-1 42
COCCCNCCOc1ccc(C(C)(C)c2ccccc2)cc1	none
CC(=O)Nc1ccc(NC(=O)c2ccc(CN3CCc4ccccc4C3)cc2)cc1	none
CCOc1ccccc1N(C(=O)Nc1cccc(Cl)c1)C1=NC(C)CS1 (configuration not stated)	none
Cc1ccc(NC(=O)Cn2cnc(C(=O)Nc3ccc(C)c(C)c3)n2)cc1C	none
O=C(Nc1ccccc1)Nc1cc(Cl)cc(Cl)c1	OX1R antag-1 83.6, CHO parental Ca 53.6, OX1R antag-2 64.8
O=c1c2ccccc2sn1-c1cc(S(=O)(=O)N2CCOCC2)ccc1N1CCOCC1	TAAR1 ag 87.0

Assay outcomes deposited in PubChem by The Scripps Research Institute Molecular Screening Center.
